Drawing on publication PMC11843914 (RSC Advances, 2025), this text covers IC50 and cytotoxicity for ten compounds.

Holding throughout (assay type): cell-based
For one test, the system named is HCT-116 (colon cancer). Nature of the test: MTT cell viability assay, HCT-116. The note with it: Homo sapiens; for IC50: HCT-116, 48 h, read-out: IC50 values, HCT-116; for cytotoxicity at 100 µM: HCT-116, read-out: Cytotoxicity %, HCT-116. The method in brief:
(§1)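 MTT viability assay on human cell lines: MCF-7, HCT-116, PC3 and normal BJ-1. Test compounds were first screened at 100 μM. IC50 values came from a concentration series of 100 μM down to 12.5 μM.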

The subject of another test is PC3 (prostate cancer). Nature of the test: MTT cell viability assay, PC3. The settings on record: Homo sapiens; for IC50: 48 h, read-out: IC50 values, PC3; for cytotoxicity at 100 µM: read-out: Cytotoxicity %, PC3. The method in brief:
as §1

For a further test, the system named is MCF-7 (breast cancer). Nature of the test: MTT cell viability assay, MCF-7. The note with it: Homo sapiens; for cytotoxicity at 100 µM: MCF7, read-out: Cytotoxicity %, MCF-7; for IC50: MCF7, 48 h, read-out: IC50 values, MCF-7. The gist of the method:
as §1

Structures are written as SMILES.

Turning to `COc1cc(C=NNC(=O)c2nc3ccccc3s2)ccc1OS(C)(=O)=O` [6e, 4-((2-(Benzo[d]thiazole-2-carbonyl)hydrazono)methyl)-2-methoxyphenyl methanesulfonate], in the test on HCT-116 (colon cancer), the IC50 is 81.4 ± 1.9 µM and the cytotoxicity at 100 µM was 61.1%. Also, in the test with PC3 (prostate cancer), the IC50 amounted to 90.6 ± 2.7 µM and the cytotoxicity at 100 µM came to 60.8%.

As for `CCCS(=O)(=O)Oc1ccc(C=NNC(=O)c2nc3ccccc3s2)cc1OC` [6k, 4-((2-(Benzo[d]thiazole-2-carbonyl)hydrazono)methyl)-2-methoxyphenyl propane-1-sulfonate], the cytotoxicity at 100 µM in the test with HCT-116 (colon cancer) came to 77.2%; in the test with PC3 (prostate cancer), 64.6%; with MCF-7 (breast cancer) it was 59.6%.

With `O=c1[nH]cc(F)c(=O)[nH]1` [5-FU, 5-fluorouracil, reference compound], the IC50 in the test on HCT-116 (colon cancer) was 29.2 ± 1.7 µM; in the test on PC3 (prostate cancer), > 200 µM; with MCF-7 (breast cancer) it was 78.4 ± 4.2 µM.

Take `CCS(=O)(=O)Oc1ccc(C=NNC(=O)c2nc3ccccc3s2)cc1OC` [6h, 4-((2-(Benzo[d]thiazole-2-carbonyl)hydrazono)methyl)-2-methoxyphenyl ethanesulfonate]: the cytotoxicity at 100 µM in the test on HCT-116 (colon cancer) was determined as 55.2%; with PC3 (prostate cancer), 63.4%.

As to `COc1ccc(C=NNC(=O)c2nc3ccccc3s2)cc1O` [6c, N'-(3-Hydroxy-4-methoxybenzylidene)benzo[d]thiazole-2-carbohydrazide], in the test with MCF-7 (breast cancer), the IC50 worked out at 80.9 ± 3.7 µM and the cytotoxicity at 100 µM stood at 58.1%.

With `CCS(=O)(=O)Oc1ccc(C=NNC(=O)c2nc3ccccc3s2)cc1` [6g, 4-((2-(Benzo[d]thiazole-2-carbonyl)hydrazono)methyl)phenyl ethanesulfonate], the cytotoxicity at 100 µM was 68.6% in the test with HCT-116 (colon cancer), 74.8% in the test on PC3 (prostate cancer) and 62.3% in the test on MCF-7 (breast cancer).

For the compound `COc1ccc(C=NNC(=O)c2nc3ccccc3s2)cc1OS(C)(=O)=O` [6f, 5-((2-(Benzo[d]thiazole-2-carbonyl)hydrazono)methyl)-2-methoxyphenyl methanesulfonate], in the test on HCT-116 (colon cancer), the cytotoxicity at 100 µM was determined as 62.8%.

For `CCCS(=O)(=O)Oc1ccc(C=NNC(=O)c2nc3ccccc3s2)cc1` [6j, 4-((2-(Benzo[d]thiazole-2-carbonyl)hydrazono)methyl)phenyl propane-1-sulfonate], the cytotoxicity at 100 µM with HCT-116 (colon cancer) turned out to be 68.5%; in the test with PC3 (prostate cancer) it was 62.3%.

Turning to `CS(=O)(=O)Oc1ccc(C=NNC(=O)c2nc3ccccc3s2)cc1` [6d, 4-((2-(Benzo[d]thiazole-2-carbonyl)hydrazono)methyl)phenyl methanesulfonate], the figures for the cytotoxicity at 100 µM with HCT-116 (colon cancer), in the test on PC3 (prostate cancer) and in the test with MCF-7 (breast cancer) were 66.7%, 66.5% and 62.5%, respectively.

As for `O=C(NN=Cc1ccc(O)cc1)c1nc2ccccc2s1` [6a, N′-(4-Hydroxybenzylidene)benzo[d]thiazole-2-carbohydrazide], in the test on HCT-116 (colon cancer), the IC50 is 102 ± 2.1 µM.
